# Legend:
# Rattus norvegicus [1] = test: Activity for diarrheagenic effect in rats by intragastric administration and the value ranges between 106-698; assay type: functional; settings: po
# Method in brief: (§1)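 Adult male Charles River rats (210–230 g), individually housed, fasted 24 h with water ad libitum. Logarithmically graded prostaglandin doses given orally (intragastric), N = 6-12 per group. Diarrhea scored all-or-none over 8 h after dosing. Prostaglandin stock 1 mg/mL in absolute ethanol, diluted in phosphate buffer pH 7.4 to at most 20% ethanol.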
# Canis familiaris [2] = test: Activity for gastric antisecretory activity in dogs by intrapouch administration and the value ranges between 0.083-0.094; assay type: functional; settings: Canis lupus familiaris, Stomach
# Method in brief: (§2)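 Adult female beagles (6-11 kg) with innervated Pavlov pouches, fasted 24 h with water available. Prostaglandin in isosmotic phosphate buffer pH 7.4 (≤20% ethanol) or vehicle given into the pouch via Thomas cannula after a 30-min basal collection. Canned food fed 30 min later. Juice collected at 30-min intervals for 4 h; acid output = volume × acidity.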
# Canis familiaris [3] = test: Activity for gastric antisecretory activity in dogs by intrapouch administration; assay type: functional; settings: Canis lupus familiaris, Stomach; method in brief: as §2
# Rattus norvegicus [4] = test: Activity for diarrheagenic effect in rats by intragastric administration; assay type: functional; settings: po; method in brief: as §1
# Canis familiaris [5] = test: No inhibitory activity (3 ug/kg) for gastric antisecretory activity in dogs by intrapouch administration; assay type: functional, Canis lupus familiaris, Stomach
# Method in brief: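 Food-stimulated Pavlov-pouch beagles were dosed intrapouch, highest dose tested 3.0 µg/kg, in phosphate buffer pH 7.4 with at most 20% ethanol. Gastric juice was collected at 30-min intervals for 4 h after feeding. Percent reduction of total acid output (volume × acidity) from control was calculated.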
# Canis familiaris [6] = test: Activity for gastric antisecretory activity in dogs by intrapouch administration and the value ranges between 0.069-0.096; assay type: functional; settings: Canis lupus familiaris, Stomach; method in brief: as §2
# Rattus norvegicus [7] = test: Activity for diarrheagenic effect in rats by intragastric administration and the value ranges between 141-1134; assay type: functional; settings: po; method in brief: as §1
# Canis familiaris [8] = test: Activity for gastric antisecretory activity in dogs by intrapouch administration and the value ranges between 63.2-76.9; assay type: functional; settings: Canis lupus familiaris, Stomach; method in brief: as §2
# Rattus norvegicus [9] = test: Activity for diarrheagenic effect in rats by intragastric administration and the value ranges between 947-1848; assay type: functional; settings: po; method in brief: as §1
# Canis familiaris [10] = test: Activity for gastric antisecretory activity in dogs by intrapouch administration and the value ranges between 0.06-0.12; assay type: functional; settings: Canis lupus familiaris, Stomach; method in brief: as §2
# Rattus norvegicus [11] = test: Activity for diarrheagenic effect in rats by intragastric administration and the value ranges between 37-77; assay type: functional; settings: po; method in brief: as §1
# Canis familiaris [12] = test: Activity for gastric antisecretory activity in dogs by intrapouch administration and the value ranges between 0.017-0.032; assay type: functional; settings: Canis lupus familiaris, Stomach; method in brief: as §2
structure (smiles),measurement,setting,value
COC(=O)CC/C=C\CC[C@H]1C(=O)C[C@@H](O)[C@@H]1/C=C/CC(C)(O)CCC1CC1 (stereo partly drawn),ED50,Rattus norvegicus [1],273 µg/kg
same,ED50,Canis familiaris [2],0.09 µg/kg
COC(=O)CC/C=C\CC[C@H]1C(=O)C[C@@H](O)[C@@H]1/C=C/CC(C)(O)CCC1CCCCCC1 (stereo partly drawn),ED50,Canis familiaris [3],~95 µg/kg
same,ED50,Rattus norvegicus [4],> 3160 µg/kg
COC(=O)CC/C=C\CC[C@H]1C(=O)C[C@@H](O)[C@@H]1/C=C/CC(C)(O)CCCCO (stereo partly drawn),Inhibition,Canis familiaris [5],0%
COC(=O)CC/C=C\CC[C@H]1C(=O)C[C@@H](O)[C@@H]1/C=C/CC(C)(O)CCC1CCC1 (stereo partly drawn),ED50,Canis familiaris [6],0.09 µg/kg
same,ED50,Rattus norvegicus [7],316 µg/kg
COC(=O)CC/C=C\CC[C@H]1C(=O)C[C@@H](O)[C@@H]1/C=C/CC(C)(O)CCC1CCCCC1 (stereo partly drawn),ED50,Canis familiaris [8],70 µg/kg
same,ED50,Rattus norvegicus [4],> 3160 µg/kg
COC(=O)CC/C=C\CC[C@H]1C(=O)C[C@@H](O)[C@@H]1/C=C/CC(C)(O)CCC1CCCC1 (stereo partly drawn),ED50,Rattus norvegicus [9],1310 µg/kg
same,ED50,Canis familiaris [10],0.09 µg/kg
CCCCC(C)(O)C/C=C/[C@H]1[C@H](O)CC(=O)[C@@H]1CC/C=C\CCC(=O)OC (stereo partly drawn) [ENISOPROST],ED50,Rattus norvegicus [11],49 µg/kg
same,ED50,Canis familiaris [12],0.023 µg/kg

# From ChEMBL document CHEMBL1124453, “18-cycloalkyl analogues of enisoprost” (1989)
